Screening results (PubChem BioAssay)
SENP1 FRET inh = blocks the human SENP1 SUMO protease catalytic domain | recombinant SENP1 catalytic domain, CyPet-SUMO1-YPet FRET cleavage | hit rate 0.21% among 360,000 | inhibition, % at 10 µM | AID 624204 | Q9P0U3;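 active = inhibition at least 30% at 10 µM, raw YFP signal under a set limit, fluorescence ratio 0.5 to 1.5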;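 also: 0% = enzyme with DMSO and 100% = no enzyme wells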
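Test system: human SENP1 catalytic domain; medium: Tris pH 8 buffer plus EDTA, NaCl, BME, BSA, NP40, catalase; incubation: 50 min reaction at room temperature; technique: FRET, CFP and YFP emission; controls: no-enzyme low control and enzyme-plus-DMSO high control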
SENP8 block-1 = SENP8 (human) protease inhibition | Q96LD8 | recombinant SENP8, Nedd8 substrate fluorescence | hit rate 0.64% among 360,000 | inhibition, % at 20 µM; in the data active = inhibition mostly above about 40%, no sharp cut-off; inactive = mostly below about 27%
Target sequence (Q96LD8 whole entry, looked up): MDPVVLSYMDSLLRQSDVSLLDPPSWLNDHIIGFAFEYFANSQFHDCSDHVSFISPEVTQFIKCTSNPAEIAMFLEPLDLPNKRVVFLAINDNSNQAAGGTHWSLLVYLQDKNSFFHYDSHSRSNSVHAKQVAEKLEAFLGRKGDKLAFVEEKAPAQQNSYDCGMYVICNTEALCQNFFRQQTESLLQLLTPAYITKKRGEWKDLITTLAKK
SENP8 block-2 = blocks the human protease SENP8; purified SENP8, Z-RLRGG-aminoluciferin cleavage, luminescence; inhibition, % at 10 µM; hit rate 1.2% among 330,000; AID 2540; in the data active = inhibition above about 50%
SENP6 block = inhibitors of human SENP6 protease | Q9GZR1 | Recombinant SENP6 catalytic domain, aminoluciferin luminescence | inhibition, % at 10 µM | hit rate 1.8% among 330,000;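 active = inhibition above about 50% at the single tested dose, limit read from the data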;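 also: plate controls were DMSO wells with enzyme for no effect and DMSO wells lacking enzyme for full effect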
SENP7 block = SENP7 protease inhibition; Q9BQF6; recombinant SENP7, Z-RLRGG-aminoluciferin luminescence, 40 min; AID 434973; inhibition, % at 5 µM; hit rate 1.5% among 330,000;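 active = inhibition above about 50% at the single test dose, limit read from the data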;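 also: plate controls were DMSO with enzyme for no effect and no enzyme buffer wells for full effect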
Target sequence (Q9BQF6 706-1050 limits assumed): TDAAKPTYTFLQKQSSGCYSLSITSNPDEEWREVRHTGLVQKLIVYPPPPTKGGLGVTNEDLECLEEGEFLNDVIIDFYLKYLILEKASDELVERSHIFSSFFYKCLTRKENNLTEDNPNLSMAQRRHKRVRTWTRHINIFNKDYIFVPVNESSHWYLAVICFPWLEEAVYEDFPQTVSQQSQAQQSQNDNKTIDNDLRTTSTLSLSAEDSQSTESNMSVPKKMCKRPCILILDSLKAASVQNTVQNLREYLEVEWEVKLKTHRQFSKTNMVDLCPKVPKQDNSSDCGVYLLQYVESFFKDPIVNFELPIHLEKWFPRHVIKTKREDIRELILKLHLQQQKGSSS
HSP90 inh = HSP90 refolding inhibition in rabbit reticulocyte lysate; luciferase refolding luminescence, 3 h; inhibition, % at 5.6 µM; AID 1789; hit rate 0.91% among 290,000;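 active = inhibition above the screen-wide mean plus 3 SD, computed separately per campaign, cut at about 16% in these data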;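 also: 0% = DMSO wells and 100% = 60 µM geldanamycin wells; inhibitors lower the luminescence because luciferase stays unfolded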
HSP90 inh confirm = confirmation of HSP90 inhibitors | shares compounds with HSP90 inh | rabbit reticulocyte lysate, luciferase refolding luminescence, 3 h | inhibition, % at 5.9 µM | hit rate 64% among 2,300 | AID 1846; in the data active = inhibition above about 18%;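 also: 0% = vehicle wells and 100% = reference inhibitor wells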
luciferase ctr = blocks native firefly luciferase in HSP90 counter-screen; inhibition, % at 5.9 µM; purified native firefly luciferase, luminescence; shares compounds with HSP90 inh; hit rate 48% among 2,300; AID 1847;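 active = inhibition above the mean inhibition of all tested sample wells plus 3 SD, cut at about 10% in these data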;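 also: 0% = DMSO with luciferase and 100% = wells lacking luciferase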
SENP8 conf = human SENP8 inhibition, confirmed. AID 488912. shares compounds with SENP7 block. inhibition, % at 12.5 µM. hit rate 40% among 6,200. Recombinant SENP8, Z-RLRGG-aminoluciferin luminescence, 60 min;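 active = mean inhibition across replicates above about 50%, limit read from the data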
SENP6 confirm = human SENP6 inhibition, confirmed; shares compounds with SENP7 block; recombinant SENP6, Z-RLRGG-aminoluciferin luminescence; inhibition, % at 12.5 µM; hit rate 58% among 6,200; AID 488915
SENP7 confirm = confirmation of human SENP7 protease inhibitors; inhibition, % at 12.5 µM; hit rate 69% among 6,200; shares compounds with SENP7 block; recombinant SENP7, Z-RLRGG-aminoluciferin luminescence, 40 min
Casp3 SENP sel = selectivity test for SENP inhibitors: human caspase-3 inhibition; hit rate 60% among 6,200; shares compounds with SENP7 block; purified caspase-3, Z-DEVD-aminoluciferin luminescence, 60 min; inhibition, % at 12.5 µM;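 active = mean inhibition above about 50%, limit read from the data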;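 also: plate controls were enzyme with DMSO for no effect and wells without caspase-3 for full effect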
SENP luc ctr = counter-screen for SENP inhibitors: luminescence interference; Pre-incubated SENP8/Z-RLRGG-aminoluciferin, luciferase luminescence interference; shares compounds with SENP7 block; hit rate 39% among 6,200; inhibition, % at 12.5 µM;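 active = mean inhibition above about 50% when retested at one dose, limit read from the data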;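 also: plate controls were DMSO wells with completed reaction for no effect and substrate without enzyme for full effect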
* hit, by the source's call; / = no result given. Hits are enriched below; roughly 2.9% of the tested compounds scored in any of these assays.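 The calls were made as follows, unless noted: active = mean inhibition above about 50% in the one-dose retest (limit read from the data); inactive = the rest.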

SMILES | SENP1 FRET inh | SENP8 block-1 | SENP8 block-2 | SENP6 block | SENP7 block | HSP90 inh | HSP90 inh confirm | luciferase ctr | SENP8 conf | SENP6 confirm | SENP7 confirm | Casp3 SENP sel | SENP luc ctr
Nc1[nH]c(C(=O)c2ccccc2)c(-c2ccncc2)c1C(=O)NCCc1c[nH]c2ccccc12 | -3 | 22 | / | / | / | / | / | / | / | / | / | / | /
COc1ccc(O)c(CN2CCCC(N3CCc4ccccc4C3)C2)c1 (centres undefined) | -1 | 6 | -7 | -22 | -8 | -3 | / | / | / | / | / | / | /
O=C(N/N=C\c1cc(Br)cs1)c1ccncc1 | 0 | 8 | -5 | -19 | -4 | 2 | / | / | / | / | / | / | /
Cc1c(O)ccc(/C=N/Nc2ncccc2[N+](=O)[O-])c1O | 2 | 27 | 96* | 97* | 100* | 21* | 28* | 28* | 67* | 77* | 102* | 75* | 25
Cc1cc2ncc(-c3ncc(C(F)(F)F)cc3Cl)cn2n1 | -14 | -15 | 26 | -19 | 59* | 18* | 67* | 55* | 26 | 40 | 77* | 79* | 28
COc1ccc(N=CC2=C(O)c3ccccc3C2=O)cc1 | 3 | 46* | 93* | 95* | 99* | 29* | 77* | 80* | 4 | 67* | 28 | 89* | 19
Cc1oc(-c2ccc(Cl)cc2)cc1C(=O)O | -3 | 4 | 97* | 96* | 94* | 20* | 18* | 4 | 99* | 100* | 102* | 92* | 91*
O=C(CN1CCN(CC(=O)Nc2ccc(F)cc2)CC1)NCC1(N2CCOCC2)CCCCC1 | -1 | 12 | -5 | 4 | 4 | / | / | / | / | / | / | / | /
Brc1ccc(-c2nc(-c3ccccn3)no2)o1 | -1 | 2 | 87* | 89* | 89* | 44* | 60* | 55* | 93* | 94* | 101* | 96* | 92*
Clc1ccc(CSc2ccc(-c3ccco3)nn2)cc1 | 2 | 9 | -3 | 2 | -8 | -3 | / | / | / | / | / | / | /
CC(C)(C)c1ccc(C(=O)O/N=C(\N)c2ccccn2)cc1 | 1 | 14 | 94* | 97* | 98* | 73* | 64* | 83* | 86* | 98* | 102* | 95* | 76*
CCOc1cc(-c2nc3ccccc3s2)ccc1O | -193 | -421 | 4 | 27 | 11 | -1 | / | / | / | / | / | / | /
COc1cccc(-c2nc3ccccc3s2)c1O | -77 | -395 | 54* | 77* | 86* | 17* | 38* | 32* | 39 | 58* | 96* | 74* | 5
CSc1ccc(S(=O)(=O)NC2CC3CCC2C3)cc1 (centres undefined) | 3 | 8 | -7 | -16 | -12 | -6 | / | / | / | / | / | / | /
CCCOc1ccc2cc(-c3ccccn3)c(=O)oc2c1 | -88 | -402 | 96* | 98* | 101* | 36* | 85* | 80* | 81* | 85* | 101* | 88* | 38
CSc1ccc(/C=C/C(=O)Nc2ccccc2)cc1 | -2 | -88 | 95* | 85* | 101* | 23* | 71* | 67* | 69* | 98* | 102* | 97* | 7
Cc1ccc(/C=N/Nc2cccc(C(=O)O)c2)s1 | -35 | -39 | 96* | 95* | 97* | 24* | 86* | 85* | 99* | 100* | 103* | 92* | 98*
COc1ccc(-c2nsc3c(N4CCCCC4C)ncnc23)cc1 (centres undefined) | 0 | -406 | 81* | 88* | 78* | 78* | 83* | 80* | 68* | 71* | 76* | 76* | 11
COc1ccc(/C(N)=N/OC(=O)C2CCCCC2)cc1OC | 5 | -1 | 6 | 41 | 50 | -4 | / | / | / | / | / | / | /
N/C(=N\OC(=O)c1ccc(Br)o1)c1ccccn1 | 2 | 15 | 64* | 50* | 88* | 23* | 0 | 44* | 86* | 85* | 97* | 94* | 57*
N/C(=N\OCc1ccc([N+](=O)[O-])cc1)c1ccccn1 | / | / | 90* | 95* | 96* | 84* | 91* | 86* | 94* | 94* | 100* | 95* | 71*
CC(=O)NC(c1ccccc1)c1nc(-c2ccc(Cl)cc2)cs1 (centres undefined) | -1 | 19 | / | / | / | / | / | / | / | / | / | / | /
O=C(N/N=C/c1cccnc1)c1ccc(Cl)c(Cl)c1 | 2 | 12 | -5 | -10 | -16 | / | / | / | / | / | / | / | /
CC(C)Cc1cc(C(=O)Nc2cccc(O)c2)no1 | 0 | 2 | 86* | 93* | 92* | 39* | 71* | 65* | 91* | 91* | 99* | 92* | 75*
c1ccc2nc(-c3nc4ccccc4o3)ccc2c1 | 8 | -296 | 97* | 98* | 100* | 32* | 81* | 76* | 98* | 100* | 102* | 99* | 95*
SMILES | SENP1 FRET inh | SENP8 block-1 | SENP8 block-2 | SENP6 block | SENP7 block | HSP90 inh | HSP90 inh confirm | luciferase ctr | SENP8 conf | SENP6 confirm | SENP7 confirm | Casp3 SENP sel | SENP luc ctr
Cc1ccsc1/C=C1\CCc2ccccc2C1=O | 0 | 14 | 96* | 94* | 99* | 31* | 79* | 71* | 100* | 101* | 104* | 100* | 96*
CCOC(=O)CCCCCC(=O)Nc1ccc2c(c1)C(=O)N([C@@H](C)CO)C[C@@H](C)[C@H](CN(C)S(=O)(=O)c1cccs1)OCCCC[C@H](C)O2 | 0 | 7 | / | / | / | / | / | / | / | / | / | / | /
COc1ccccc1/C=C(\C#N)C(=O)c1cccn1C | -1 | 27 | -17 | -25 | -9 | -7 | / | / | / | / | / | / | /
Cc1ccc(C(=O)Nc2ncc(C)s2)s1 | 0 | -9 | 45 | 61* | 57* | 29* | 50* | 40* | 54* | 55* | 86* | 80* | 32
COc1ccc2oc(C(=O)OCC(=O)NCc3ccc(OC)c(OC)c3)c(C)c2c1 | -1 | -335 | -3 | 7 | 1 | / | / | / | / | / | / | / | /
O=C(c1ccc(Cl)cc1)c1cnc(-c2ccc(Cl)cc2)s1 | 0 | 30 | -14 | -4 | -4 | 2 | / | / | / | / | / | / | /
Nc1cc2c3c(cccc3c1)C(=O)N(CCN1CCCC1)C2=O | 38 | 24 | / | / | / | 3 | / | / | / | / | / | / | /
CC(=O)Oc1cccc(-c2nc3ccccc3c(=O)o2)c1 | 3 | -8 | -17 | -15 | -21 | -3 | / | / | / | / | / | / | /
